Laboratory results from ChEMBL document CHEMBL1149647, “Structure-based design of TACE selective inhibitors: manipulations in the S1'-S3' pocket” (Bioorg Med Chem, 2007).

What was measured:
[1] = target: Collagenase 3 (Homo sapiens, UniProt P45452); assay: Inhibition of human recombinant MMP13
Outline: (§1)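 Enzyme potency is expressed as IC50 in nM, reported as average ± SD.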

[2] = target: T1, Disintegrin and metalloproteinase domain-containing protein 17 (Homo sapiens, UniProt P78536); assay: Inhibition of human TACE in human whole blood
[3] = target: T1, Disintegrin and metalloproteinase domain-containing protein 17; assay: Inhibition of human TACE expressed in CHO cells by FRET assay; format: cell-based
[4] = species: Homo sapiens; assay: Selectivity for TACE over MMP2
[5] = target: 72 kDa type IV collagenase (Homo sapiens, UniProt P08253); assay: Inhibition of human recombinant MMP2; outline: as §1
[6] = species: Homo sapiens; assay: Selectivity for TACE over MMP13
[7] = target: Matrix metalloproteinase-14 (Homo sapiens, UniProt P50281); assay: Inhibition of human recombinant MMP14
[8] = system: Mus musculus; assay: Inhibition of LPS-induced TNFalpha production in BALB/CJ mouse at 25 mg/kg, po after 90 mins; format: functional; conditions: 1.5 h

Chain of 72 kDa type IV collagenase (P08253 whole entry): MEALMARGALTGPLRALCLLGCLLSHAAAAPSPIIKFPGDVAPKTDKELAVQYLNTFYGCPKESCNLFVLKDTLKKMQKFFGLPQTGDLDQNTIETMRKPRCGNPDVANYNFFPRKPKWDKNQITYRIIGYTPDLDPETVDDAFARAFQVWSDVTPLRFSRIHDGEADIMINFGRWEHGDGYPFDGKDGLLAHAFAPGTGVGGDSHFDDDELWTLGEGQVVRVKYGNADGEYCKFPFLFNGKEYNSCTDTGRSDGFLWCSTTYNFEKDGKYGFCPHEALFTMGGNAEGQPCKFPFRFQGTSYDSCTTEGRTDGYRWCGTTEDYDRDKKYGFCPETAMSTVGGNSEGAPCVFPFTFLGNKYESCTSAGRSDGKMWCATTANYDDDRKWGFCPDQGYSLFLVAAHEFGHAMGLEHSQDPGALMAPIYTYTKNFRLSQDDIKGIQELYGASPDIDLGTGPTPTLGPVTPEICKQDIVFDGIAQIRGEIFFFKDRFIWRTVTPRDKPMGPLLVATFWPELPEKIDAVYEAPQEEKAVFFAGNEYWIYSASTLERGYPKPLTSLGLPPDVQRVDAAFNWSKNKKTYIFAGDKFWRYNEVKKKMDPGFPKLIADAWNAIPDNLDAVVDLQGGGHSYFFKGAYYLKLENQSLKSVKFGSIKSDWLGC
T1 sequence (P78536 whole entry, the tested form may be a part): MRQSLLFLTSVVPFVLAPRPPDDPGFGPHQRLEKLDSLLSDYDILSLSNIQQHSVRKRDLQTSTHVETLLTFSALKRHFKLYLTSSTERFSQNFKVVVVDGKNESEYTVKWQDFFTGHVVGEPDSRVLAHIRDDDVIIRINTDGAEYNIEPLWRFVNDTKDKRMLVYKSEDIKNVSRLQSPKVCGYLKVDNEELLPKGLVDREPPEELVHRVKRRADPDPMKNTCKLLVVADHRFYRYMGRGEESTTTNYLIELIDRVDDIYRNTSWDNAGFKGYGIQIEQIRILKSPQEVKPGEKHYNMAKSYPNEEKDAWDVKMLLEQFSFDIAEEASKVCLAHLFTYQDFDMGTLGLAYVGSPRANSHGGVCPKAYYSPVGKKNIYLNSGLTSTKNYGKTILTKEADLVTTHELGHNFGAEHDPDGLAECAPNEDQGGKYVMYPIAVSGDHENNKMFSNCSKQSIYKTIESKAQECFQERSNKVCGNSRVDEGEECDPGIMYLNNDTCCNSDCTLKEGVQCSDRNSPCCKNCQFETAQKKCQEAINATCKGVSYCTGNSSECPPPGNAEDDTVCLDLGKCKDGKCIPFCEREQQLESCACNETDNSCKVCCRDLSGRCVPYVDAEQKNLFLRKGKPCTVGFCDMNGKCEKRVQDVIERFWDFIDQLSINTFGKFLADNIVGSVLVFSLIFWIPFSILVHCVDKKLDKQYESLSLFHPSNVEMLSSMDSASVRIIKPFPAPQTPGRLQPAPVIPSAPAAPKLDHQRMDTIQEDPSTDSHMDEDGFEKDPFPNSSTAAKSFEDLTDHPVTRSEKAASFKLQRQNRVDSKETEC

Structure (SMILES) | IC50 [1] [nM] | IC50 [2] [nM] | IC50 [3] [nM] | Selectivity ratio [4] | IC50 [5] [nM] | Selectivity ratio [6] | IC50 [7] [nM] | inhibition in vivo at 25 mg/kg [8] [%]
CC#CCOc1ccc(S(=O)(=O)CC2(C(=O)NO)CCN(C(=O)OC(C)(C)C)CC2)cc1 | 135 | 14000 | 2 | – | – | – | – | –
CC#CCOc1ccc(S(=O)(=O)CC2(C(=O)NO)CCN(S(=O)(=O)C(C)C)CC2)cc1 | 157 | 1500 | 3 | 93 | 280 | 52 | 3640 | –
CC#CCNc1ccc(S(=O)(=O)N2CCSC(C)(C)[C@@H]2C(=O)NO)cc1 | 30 | 3500 | 2.3 | – | 56 | – | – | –
CC#CC(C)(C)Oc1ccc(S(=O)(=O)CC2(C(=O)NO)CCN(S(=O)(=O)C(C)C)CC2)cc1 | 12000 | > 50000 | 27 | – | > 1670 | – | – | –
CC#CCOc1ccc(S(=O)(=O)N2CCSC(C)(C)[C@@H]2C(=O)NO)cc1 | – | 300 | – | – | – | – | – | –
CC#CCN(C)c1ccc(S(=O)(=O)CC2(C(=O)NO)CCN(C(=O)OC(C)(C)C)CC2)cc1 | 1600 | > 50000 | 3.3 | – | – | – | – | –
CC#CC(C)Oc1ccc(S(=O)(=O)CC2(C(=O)NO)CCN(S(=O)(=O)C(C)C)CC2)cc1 (stereo not given) | 2910 | 31000 | 4 | 1000 | 4180 | 720 | – | –
CC#CCNc1ccc(S(=O)(=O)CC2(C(=O)NO)CCNCC2)cc1 | – | – | 64.5 | – | – | – | – | –
CC#CCNc1ccc(S(=O)(=O)CC2(C(=O)NO)CCN(Cc3ccncc3)CC2)cc1 | 6880 | 7200 | 6.4 | – | 1530 | – | 4320 | –

Further lines, with some results ahead:

IC50 [1] [nM] | IC50 [2] [nM] | IC50 [3] [nM] | Selectivity ratio [4] | IC50 [5] [nM] | Selectivity ratio [6] | IC50 [7] [nM] | Structure (SMILES) | inhibition in vivo at 25 mg/kg [8] [%]
2080 | 5000 | 2 | – | 97 | – | – | CC#CCNc1ccc(S(=O)(=O)CC2(C(=O)NO)CCN(S(=O)(=O)C(C)C)CC2)cc1 | –
772 | 6400 | < 1 | – | 216 | > 750 | 3620 | CC#CCNc1ccc(S(=O)(=O)CC2(C(=O)NO)CCN(C(=O)N(CC)CC)CC2)cc1 | –
– | 16000 | 1.6 | – | 120 | > 400 | 2370 | CC#CCNc1ccc(S(=O)(=O)CC2(C(=O)NO)CCN(C(=O)OC(C)(C)C)CC2)cc1 | –
2480 | 4900 | 3.5 | – | 1310 | – | 7050 | CC#CCNc1ccc(S(=O)(=O)CC2(C(=O)NO)CCN(C(=O)C(C)CC)CC2)cc1 (stereo not given) | –
584 | 4800 | 2.5 | – | 46 | 499 | 1000 | CC#CCNc1ccc(S(=O)(=O)CC2(C(=O)NO)CCN(C(=O)c3ccccc3C)CC2)cc1 | –
1040 | 25000 | 10 | – | 334 | – | – | CC(C)(C)OC(=O)N1CCC(CS(=O)(=O)c2ccc(NCC#CCO)cc2)(C(=O)NO)CC1 | –
3200 | 3600 | 2.3 | – | 513 | – | 4890 | CC#CCNc1ccc(S(=O)(=O)CC2(C(=O)NO)CCN(C(=O)C(C)C)CC2)cc1 | 72
